# From PMC5167242 (Neoplasia (New York, N.Y.), 2016)
# Several values for one entry are separate records, joined by “and”; a condition that tells them apart may be missing. Equal entries are not always repeated.
# Assays:
# [1] = tested on: FGFR1 amplified and FGFR2 amplified or mutated cancer cell lines; assay: cell viability assay; type: cell-based, human
# In short: (§1)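 Cell lines were grown in RPMI with 1% glutamine and 10% FBS. Cells were exposed to test compound (0.01–50 μM; 10 mM DMSO stock) 48 h after seeding. MTS was added 72 h after treatment and read at 490 nm after 2 h incubation. IC50 was calculated by software and reported as arithmetic mean + SEM.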
# [2] = tested on: tumor type cell lines with wt FGFR1 and wt FGFR2; assay: cell viability assay; type: cell-based; settings: Homo sapiens, 72 h
# In short: as §1
# DMS114 cells [3] = assay: cell viability assay; type: cell-based; settings: Homo sapiens, DMS-114
# In short: as §1
# H1299 cells [4] = assay: cell viability assay; type: cell-based; settings: Homo sapiens, NCI-H1299
# In short: as §1
# DMS114 cells [5] = assay: cell cycle perturbation, flow cytometry of DNA content, DMS114; type: cell-based, human; settings: DMS114, 1 μM (IC50); starting at 24 hours and persisting up to 48 hours
# H1299 cells [6] = assay: cell cycle perturbation, flow cytometry of DNA content, H1299; type: cell-based, human; settings: H1299, 10 μM (IC50); 4, 24, 48 and 72 hours
# DMS114 cells [7] = assay: TUNEL apoptosis assay, DMS114; type: cell-based, human; settings: DMS114, 1 μM (IC50); 4, 24, 48 and 72 hours
# H1299 cells [8] = assay: TUNEL apoptosis assay, H1299; type: cell-based, human; settings: H1299, 10 μM (IC50); 4, 24, 48 and 72 hours
# [9] = tested on: H1299 (NSCLC) FGFR1 wt xenograft; assay: H1299 xenograft tumor growth; type: in vivo, mice; settings: for Best T/C%: day 38 after implant
# In short: (§2)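 Female NCr-nu/nu mice (6 weeks old, specific pathogen free) received subcutaneous flank tumor fragments. Tumors were measured by caliper twice weekly, with volume = (length × width²)/2. Best %T/C = (median treated volume / median control volume) × 100.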
# [10] = tested on: H1581 (NSCLC) FGFR1 amplified xenograft; assay: H1581 xenograft tumor growth; type: in vivo, mice; settings: for Best T/C%: day 27 after implant
# In short: as §2
# [11] = tested on: DMS114 (SCLC) FGFR1 amplified xenograft; assay: DMS114 xenograft tumor growth; type: in vivo, mice
# In short: as §2
# [12] = tested on: MNK45 gastric carcinoma FGFR2 wt xenograft; assay: MNK45 xenograft tumor growth; type: in vivo, mice
# In short: as §2
# [13] = tested on: SNU16 gastric carcinoma FGFR2 amplified xenograft; assay: SNU16 xenograft tumor growth; type: in vivo, mice; settings: day 30 after implant
# In short: as §2
# [14] = tested on: HEC1A endometrial carcinoma FGFR2 wt xenograft; assay: HEC1A xenograft tumor growth; type: in vivo, mice; settings: for Best T/C%: HEC1A
# In short: as §2
# [15] = tested on: MFE296 endometrial carcinoma FGFR2 mutated xenograft; assay: MFE296 xenograft tumor growth; type: in vivo, mice
# In short: as §2
# [16] = pharmacokinetics after 12 daily oral doses in lung xenograft bearing mice; type: in vivo; settings: for tumor/plasma ratio: lung xenografts
# [17] = target: VEGFR1-3 tyrosine kinases; settings: biochemical assays; cited from earlier work
# [18] = target: PDGFRα/β tyrosine kinases; settings: biochemical assays; cited from earlier work
# FGFR1-3 tyrosine kinases = settings: biochemical assays; cited from earlier work
# [19] = after 21 days of treatment, just before the daily oral dose of 10 mg, cited from earlier work
# [20] = tested on: breast cancer patients with FGF-aberrant (FGFR1 and/or FGF3/4/19 gene amplified) tumors; settings: among 12 breast cancer patients with FGF-aberrant tumors; cited from earlier work
# [21] = NCr-nu/nu, mouse, tumor and plasma, po
smiles,measurement,setting,value
CNC(=O)c1cccc2cc(Oc3ccnc4cc(OCC5(N)CC5)c(OC)cc34)ccc12 [lucitanib],IC50 lower in FGFR2 amplified or mutated cell lines than in FGFR2 wt cells,[1]; FGFR2 amplified or mutated cell lines vs FGFR2 wt cells,10 fold
same,IC50,"[1]; Homo sapiens, 72 h",45 to 3160 nM
same,IC50,[2],3000 to 23000 nM
same,IC50,DMS114 cells [3],1000 nM
same,IC50,H1299 cells [4],10000 nM
same,perturbation of the cell cycle,DMS114 cells [5],G1 block
same,perturbation of the cell cycle,H1299 cells [6],late S-G2/M blockade
same,apoptosis by TUNEL assay,DMS114 cells [7],no apoptosis was detected
same,apoptosis by TUNEL assay,H1299 cells [8],no apoptosis was detected
same,Best T/C%,"[9]; H1299, 2.5 mg/kg orally daily for 30 days",55 (38) %
same,Best T/C%,"[9]; H1299, 5 mg/kg orally daily for 30 days",41% and 41 (38) %
same,Best T/C%,"[9]; H1299, 10 mg/kg orally daily for 30 days",28 (38) %
same,Best T/C%,"[9]; H1299, 20 mg/kg orally daily for 30 days",24 (38) %
same,tumor regressions,"[9]; H1299 lung xenograft, any dose schedule, best effect tumor stabilization",No tumor regressions
same,Best T/C%,"[10]; H1581, 2.5 mg/kg orally daily for 30 days",46 (27) %
same,Best T/C%,"[10]; H1581, 5 mg/kg orally daily for 30 days",24% and 24 (27) %
same,Best T/C%,"[10]; H1581, 10 mg/kg orally daily for 30 days",21 (27) %
same,Best T/C%,"[10]; H1581, 20 mg/kg orally daily for 30 days",16 (27) %
same,tumor regressions,"[10]; H1581 lung xenograft, any dose schedule, best effect tumor stabilization",No tumor regressions
same,Best T/C%,"[11]; DMS114, 2.5 mg/kg orally daily for 30 days, day 44 after implant",45 (44) %
same,Best T/C%,"[11]; DMS114, 5 mg/kg orally daily for 30 days, day 46 after implant",20% and 20 (46) %
same,Best T/C%,"[11]; DMS114, 10 mg/kg orally daily for 30 days, day 44 after implant",16 (44) %
same,Best T/C%,"[11]; DMS114, 20 mg/kg orally daily for 30 days, day 44 after implant",12 (44) %
same,tumor regressions,"[11]; DMS114 lung xenograft, any dose schedule, best effect tumor stabilization",No tumor regressions
same,Best T/C%,"[12]; MNK45, 2.5 mg/kg orally daily for 30 days, day 28 after implant",22 (28) %
same,Best T/C%,"[12]; MNK45, 5 mg/kg orally daily for 30 days, day 28 after implant",12 (28) %
same,Best T/C%,"[12]; MNK45, 10 mg/kg orally daily for 30 days, day 32 after implant",10 (32) %
same,Best T/C%,"[12]; MNK45, 20 mg/kg orally daily for 30 days, day 32 after implant",7 (32) %
same,tumor regressions,"[12]; MNK45 wt FGFR2, 20 mg/kg (data not shown)",3 out of 10 mice
same,Best T/C%,"[13]; SNU16, 2.5 mg/kg orally daily for 30 days",40 (30) %
same,Best T/C%,"[13]; SNU16, 5 mg/kg orally daily for 30 days",32 (30) %
same,Best T/C%,"[13]; SNU16, 10 mg/kg orally daily for 30 days",16 (30) %
same,Best T/C%,"[13]; SNU16, 20 mg/kg orally daily for 30 days",14 (30) %
same,tumor regressions,"[14]; HEC1A wt FGFR2, 20 mg/kg (data not shown)",2 out of 10 mice
same,Best T/C%,"[14]; 2.5 mg/kg orally daily for 30 days, day 45 after implant",29 (45) %
same,Best T/C%,"[14]; 5 mg/kg orally daily for 30 days, day 47 after implant",17 (47) %
same,Best T/C%,"[14]; 10 mg/kg orally daily for 30 days, day 45 after implant",12 (45) %
same,Best T/C%,"[14]; 20 mg/kg orally daily for 30 days, day 49 after implant",10 (49) %
same,Best T/C%,"[15]; MFE296, 2.5 mg/kg orally daily for 30 days, day 28 after implant",36 (28) %
same,Best T/C%,"[15]; MFE296, 5 mg/kg orally daily for 30 days, day 25 after implant",34 (25) %
same,Best T/C%,"[15]; MFE296, 10 mg/kg orally daily for 30 days, day 30 after implant",22 (30) %
same,Best T/C%,"[15]; MFE296, 20 mg/kg orally daily for 30 days, day 25 after implant",17 (25) %
same,tumor/plasma ratio,[16]; 4 hours after the last of 12 daily oral doses,2.5
same,tumor/plasma ratio,[16]; 24 hours after the last of 12 daily oral doses,24.8
same,tumor drug concentration at 4 hours relative to in vitro IC50,"[16]; FGFR1 amplified H1581 and DMS114 tumors, higher than IC50 values",3 to 26 fold
same,Kp at 4 h,[16]; [21],2.5 ± 0.7
same,Kp at 24 h,[16]; [21],24.8 ± 7.4
same,Kd,[17],< 100 nM
same,Kd,[18],< 100 nM
same,Kd,FGFR1-3 tyrosine kinases,< 100 nM
same,tumor drug concentration relative to concomitant plasma drug concentration,[19],25 fold
same,tumor drug concentration,[19]; breast cancer biopsy from a person,11 µM
same,confirmed objective RECIST responses,[20],4
same,unconfirmed objective RECIST responses,[20],2
